Assay results: publication PMC3201796 (Cell host & microbe, 2011)
In brackets after ≈: the same amount, converted by molar mass. Structures can show the parent of a compound that is named as a salt. Where two headings read alike, the source gives them in different places.

Experiments:
HIV-1 RT = HIV-1 RT (Human immunodeficiency virus type 1 group M subtype B, UniProt P03366); test: HIV-1 reverse transcriptase assay; format: biochemical; settings: competing dATP (3.2 μM); activated calf thymus DNA
Method in brief: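 Reaction mix: Tris-HCl pH 7.5, DTT, MgCl2, BSA, activated calf thymus DNA, unlabelled dCTP, dTTP and dGTP, and [3H]dATP (3.2 µM) with diphosphate test compound at various concentrations. Started with recombinant HIV-1 RT and run 30 min at 37 °C. Stopped with ice-cold 5% TCA/pyrophosphate; acid-insoluble DNA caught on glass-fibre filters and counted by liquid scintillation.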

HSV-1 DNA polymerase = HSV-1 DNA polymerase (Human herpesvirus 1, UniProt P04293); test: HSV-1 DNA polymerase assay; format: biochemical
Method in brief: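 Recombinant HSV-1 DNA polymerase; 40 µl reactions with a Tris.HCl pH 7.5/DTT/MgCl₂ premix, BSA and activated calf thymus DNA. One radiolabelled dNTP was the competing substrate: [³H]dATP (3.2 µM), [³H]dGTP (2.8 µM), [³H]dTTP (1 µM) or [³H]dCTP (2.5 µM); unlabelled others present. Tenofovir-diphosphate added from 200, 20, 2, 0.2 µM solutions. 60 min at 37°C; stopped with ice-cold TCA/pyrophosphate; acid-insoluble DNA collected on glass-fibre filters.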

Cytostatic activity [1] = format: cell-based; settings: human, HEL cells, non-infected
Cytostatic activity [2] = format: cell-based; settings: human, PHKs, non-infected
HEL cells = test: Cytotoxicity by cell morphology; format: cell-based, human; settings: HEL, non-infected, cell morphology
Method in brief: (§1)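 Run in non-infected cultures in parallel with the antiviral assay. Cells exposed to test compound and examined microscopically at day 3. MCC is the lowest concentration giving a detectable change in cell morphology.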

PHKs = test: Cytotoxicity by cell morphology; format: cell-based, human; settings: non-infected
Method in brief: as §1

HIV-1 = settings: lymphoid and cervico-vaginal tissues; ref Lisco et al., 2008; cited from earlier work
HSV-2 [3] = format: cell-based; settings: M/M
HSV-2 [4] = format: cell-based; settings: day 6, M/M
HSV-2 [5] = test: HSV-2 cytopathicity in primary monocyte/macrophage cultures; format: cell-based; settings: for Cytopathicity (CPE) (%): day 6, M/M
HSV-1 = test: HSV-1-infected athymic nude mice; format: in vivo; settings: 1% gel, topical
Method in brief: (§2)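 Female NMRI athymic nude or hairless mice (~20 g, ~4 weeks; groups of five) scarified over ~1 cm² lumbosacral area with HSV-1 KOS (5×10^3 PFU) or HSV-2 G (5×10^2). Test compound 1% in 100% DMSO or CAPRISA 004-type gel, topical twice daily for 5 days from 1-2 h post-infection; same vehicle without drug as placebo. Lesions and mortality recorded over one month; Kaplan-Meier survival, log-rank test.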

HSV-2 [6] = test: HSV-2-infected athymic nude mice; format: in vivo; settings: 1% gel, topical
Method in brief: as §2

HSV-2G, HSV-2MS = test: Human tonsillar tissue ex vivo infected with HSV-2; format: cell-based; settings: data not shown
HSV-2 [7] = settings: daily oral, co-formulation with FTC; ref Lama et al., 18th CROI 2011, # 1002; cited from earlier work

HSV-1 DNA polymerase, sequence (P04293 whole entry): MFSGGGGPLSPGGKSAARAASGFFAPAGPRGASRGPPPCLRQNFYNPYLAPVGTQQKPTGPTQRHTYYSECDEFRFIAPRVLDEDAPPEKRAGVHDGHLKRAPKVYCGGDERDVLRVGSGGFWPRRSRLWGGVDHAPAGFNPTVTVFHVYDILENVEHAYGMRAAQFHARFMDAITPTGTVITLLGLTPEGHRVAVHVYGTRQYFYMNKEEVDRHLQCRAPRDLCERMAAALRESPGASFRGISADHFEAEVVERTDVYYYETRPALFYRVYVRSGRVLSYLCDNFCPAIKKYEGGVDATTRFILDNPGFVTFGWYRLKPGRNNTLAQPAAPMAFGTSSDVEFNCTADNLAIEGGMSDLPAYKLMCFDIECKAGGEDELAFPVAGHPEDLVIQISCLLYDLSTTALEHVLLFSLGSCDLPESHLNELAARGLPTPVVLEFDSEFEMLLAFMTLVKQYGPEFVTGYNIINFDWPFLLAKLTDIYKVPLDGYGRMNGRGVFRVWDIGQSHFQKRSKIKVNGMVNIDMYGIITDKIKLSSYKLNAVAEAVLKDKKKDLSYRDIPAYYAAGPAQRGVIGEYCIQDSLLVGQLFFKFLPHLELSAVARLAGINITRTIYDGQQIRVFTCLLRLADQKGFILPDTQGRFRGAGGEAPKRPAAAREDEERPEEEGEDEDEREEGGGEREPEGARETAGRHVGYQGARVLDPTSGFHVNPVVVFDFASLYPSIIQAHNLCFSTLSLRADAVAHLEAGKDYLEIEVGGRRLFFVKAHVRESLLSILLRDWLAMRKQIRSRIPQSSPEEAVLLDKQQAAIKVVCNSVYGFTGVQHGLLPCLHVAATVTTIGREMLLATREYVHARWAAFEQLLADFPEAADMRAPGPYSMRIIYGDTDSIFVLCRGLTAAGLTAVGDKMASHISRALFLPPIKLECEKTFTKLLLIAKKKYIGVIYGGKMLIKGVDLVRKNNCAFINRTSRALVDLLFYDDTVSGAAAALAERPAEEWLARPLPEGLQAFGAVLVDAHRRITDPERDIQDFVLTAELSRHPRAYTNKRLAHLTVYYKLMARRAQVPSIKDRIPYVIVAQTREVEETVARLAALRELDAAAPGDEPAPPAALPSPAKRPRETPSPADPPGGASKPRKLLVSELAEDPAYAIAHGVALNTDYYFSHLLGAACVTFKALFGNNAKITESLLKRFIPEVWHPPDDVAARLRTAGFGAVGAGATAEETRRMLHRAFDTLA

CC(Cn1cnc2c(N)ncnc21)OCP(=O)(O)OP(=O)(O)OP(=O)(O)O (stereo in doubt) [Tenofovir-diphosphate, Tenofovir diphosphate]
IC50 HIV-1 RT (HIV-1 RT): 1.3 µg/mL | IC50 herpesvirus DNA polymerase (HSV-1 DNA polymerase; competing dATP (3.2 μM)): 0.38 ± 0.03 µg/mL | IC50 herpesvirus DNA polymerase (HSV-1 DNA polymerase; competing dCTP (2.5 μM)): 25 ± 1.8 µg/mL | IC50 herpesvirus DNA polymerase (HSV-1 DNA polymerase; competing dGTP (2.8 μM)): 7.1 ± 5 µg/mL | IC50 herpesvirus DNA polymerase (HSV-1 DNA polymerase; competing dTTP (1 μM)): 8.5 ± 3.8 µg/mL

Nc1nc2c(ncn2COCCO)c(=O)[nH]1 [Acyclovir, 9-(2-hydroxyethoxy-methyl)guanine]
CC50 at 3 days (Cytostatic activity [1]): 166 ± 17 µg/mL (≈ 737 µM) | CC50 at 3 days (Cytostatic activity [2]): 132 µg/mL (≈ 586 µM) | Cell toxicity MCC (minimum cytotoxic concentration) (HEL cells): >100 µg/mL | Cell toxicity MCC (minimum cytotoxic concentration) (PHKs): >50 µg/mL | inhibition of HIV-1 in herpesvirus-coinfected tissues (HIV-1): efficiently inhibits HIV-1

Nc1ncnc2c1ncn2CCOCP(=O)(O)O [Adefovir, 9-[2-(phosphonylmethoxyethyl)adenine]]
CC50 at 3 days (Cytostatic activity [1]): 100 ± 57 µg/mL (≈ 366 µM) | CC50 at 3 days (Cytostatic activity [2]): 17 ± 6 µg/mL (≈ 62.2 µM) | Cell toxicity MCC (minimum cytotoxic concentration) (HEL cells): >100 µg/mL | Cell toxicity MCC (minimum cytotoxic concentration) (PHKs): >50 µg/mL | Virus production (TCID50/ml) (HSV-2 [3]; 0.04 μg/ml, day 6): 1×10^5 TCID50/ml | Virus production (TCID50/ml) (HSV-2 [3]; 0.2 μg/ml, day 6): 6×10^4 TCID50/ml | Virus production (TCID50/ml) (HSV-2 [3]; 1 μg/ml, day 6): 8×10^2 TCID50/ml | Virus production (TCID50/ml) (HSV-2 [3]; 5 μg/ml, day 6): No virus | Virus production (TCID50/ml) (HSV-2 [3]; 20 μg/ml, day 6): No virus | Virus production (TCID50/ml) (HSV-2 [3]; 100 μg/ml, day 6): No virus | Virus production (TCID50/ml) (HSV-2 [3]; 500 μg/ml, day 6 post infection): No virus | Virus production (PFU/ml) (HSV-2 [4]; 0.2 μg/ml): 9.9×10^3 PFU/ml | Virus production (PFU/ml) (HSV-2 [4]; 1 μg/ml): 2.5×10^2 PFU/ml | Virus production (PFU/ml) (HSV-2 [4]; 5 μg/ml): No virus | Virus production (PFU/ml) (HSV-2 [4]; 20 μg/ml): No virus | Virus production (PFU/ml) (HSV-2 [4]; 100 μg/ml): No virus | Virus production (PFU/ml) (HSV-2 [4]; 500 μg/ml): No virus | Cytopathicity (CPE) (%) (HSV-2 [5]; 0.2 μg/ml): 5% | Cytopathicity (CPE) (%) (HSV-2 [5]; 1 μg/ml): None | CPE suppression in M/M (HSV-2 [5]; 5 μg/ml): full CPE suppression | Cytopathicity (CPE) (%) (HSV-2 [5]; 5 μg/ml): None | Cytopathicity (CPE) (%) (HSV-2 [5]; 20 μg/ml): None | Cytopathicity (CPE) (%) (HSV-2 [5]; 100 μg/ml): None | Cytopathicity (CPE) (%) (HSV-2 [5]; 500 μg/ml): None | performance in 1% gel-treated mice, HSV-1 vs HSV-2 (HSV-1): performed markedly better against HSV-1 than HSV-2 | performance in 1% gel-treated mice compared with tenofovir (HSV-2 [6]): virtually not superior to tenofovir against HSV-2

Nc1ccn(C[C@@H](CO)OCP(=O)(O)O)c(=O)n1 [Cidofovir, (S)-1-(3-hydroxy-2-phosphonylmethoxypropyl)cytosine]
CC50 at 3 days (Cytostatic activity [1]): 82 ± 57 µg/mL (≈ 294 µM) | CC50 at 3 days (Cytostatic activity [2]): 34 ± 20 µg/mL (≈ 122 µM) | Cell toxicity MCC (minimum cytotoxic concentration) (HEL cells): >100 µg/mL | Cell toxicity MCC (minimum cytotoxic concentration) (PHKs): >50 µg/mL

Nc1ccn([C@@H]2CS[C@H](CO)O2)c(=O)n1 [lamivudine]
effect on HSV-2G replication (HSV-2G, HSV-2MS): no effect

CC(C)OC(=O)OCOP(=O)(CO[C@H](C)Cn1cnc2c(N)ncnc21)OCOC(=O)OC(C)C [tenofovir DF, tenofovir disoproxil fumarate]
effect on HSV-2 acquisition (HSV-2 [7]): did not reduce HSV-2 acquisition
